Assay [1] relates to HepG2. Put plainly: Cytoprotection against rotenone-induced mitochondrial dysfunction in human HepG2 cells assessed as acute ATP rescue at 10 uM co-treated with rotenone for 1 hr by luciferase-based assay relative to control. Type of assay: functional. Summed up: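 HepG2 cells, 15 000 per well, attached overnight; after 24 h co-incubated with quinone (10 µM) and rotenone (10 µM) for 1 hour in glucose-free growth media. ATP then measured immediately by luciferase reaction, expressed as percentage of untreated (no rotenone) control.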

Assay [2] can be described thus: Ratio of IC50 for cytotoxicity against rat RGC5 cells to IC50 for cytotoxicity against human HepG2 cells.
For assay [3], the system named is HepG2. Briefly: Cytoprotection against rotenone-induced mitochondrial dysfunction in human HepG2 cells assessed as increase in cell viability by measuring ATP levels at 10 uM preincubated for 48 hrs followed by rotenone-induction and measured after 24 hrs by luciferase-based assay. The assay is classed as functional. Summed up: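 5000 HepG2 cells per well preincubated with quinone (10 µM) for 2 days, then challenged with rotenone (1 µM) for 6 hours in HBSS. Post-incubated with quinone alone in HBSS for a further 24 h. Viability read as ATP content by luciferase reaction, as percentage of untreated (no rotenone) control. 3 independent experiments, n = 6 wells each; error bars SD.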

For assay [4], the species on record is Rattus norvegicus. Briefly: Cytoprotection against rotenone-induced mitochondrial dysfunction in rat RGC5 cells assessed as increase in cell viability by measuring ATP levels at 10 uM preincubated for 48 hrs followed by rotenone-induction and measured after 24 hrs by luciferase-based assay. Type of assay: functional.
The nature of assay [5]: Electrochemical behavior of the compound assessed as redox potential (Eox) corrected toward saturated calomel reference electrode by cyclic voltammetry.
Assay [6] can be described thus: Electrochemical behavior of the compound assessed as redox potential (Ered) corrected toward saturated calomel reference electrode by cyclic voltammetry.

Structures are written as SMILES. The source made the active and inactive calls. The rule behind the calls is not given here. Where only a bound is given, the exact number is not on record here.

Take `CC1=C(CC(C)CCCC(C)C)C(=O)c2ccccc2C1=O` (stereo unspecified): the Activity in assay [1] was 60 - 90%. Further, in assay [2], the “Ratio IC50” value amounted to 2.
As to `CC1=C(CCC(=O)O)C(=O)c2ccccc2C1=O`, the Activity in assay [1] is on record as 60 - 90%. The result in assay [3] was Active. Further, the “Ratio IC50” value in assay [2] is 2.
For `CC1=C(CCCC(=O)N[C@@H](CC(C)C)C(=O)O)C(=O)c2ccccc2C1=O`, in assay [1], the Activity is given as 5 - 70%.
`CC1=C(CCCCC(=O)O)C(=O)c2ccccc2C1=O`: the Activity in assay [1] was 60 - 90%. Moreover, the result in assay [3] was Active.
Take `CC1=C(CC2CCC(=O)O2)C(=O)c2ccccc2C1=O` (stereo unspecified): the Activity in assay [1] is on record as 60 - 90%. Further, the “Ratio IC50” value in assay [2] amounted to 2.
In the case of `CCCCCCCC1=C(C)C(=O)c2ccccc2C1=O`, the Activity in assay [1] is reported as 60 - 90%. Besides, the outcome in assay [3] and in assay [4] was Active. Moreover, in assay [2], the “Ratio IC50” value amounted to 2.
Turning to `CC1=C(CCCC(=O)NCCc2c[nH]c3ccccc23)C(=O)c2ccccc2C1=O`, the Activity in assay [1] and in assay [3] was 100% throughout.
On to `C=CCCCCCCCCC1=C(C)C(=O)c2ccccc2C1=O`, for which the Activity in assay [1] was 60 - 90%. Besides, the “Ratio IC50” value in assay [2] amounted to 2.
For the compound `CC1=C(CCCC(=O)N[C@@H](Cc2ccccc2)C(=O)OC(C)(C)C)C(=O)c2ccccc2C1=O`, the Activity in assay [3] was 90 - 100%.
On to `CC1=C(CCCC(=O)N[C@H](CO)Cc2ccccc2)C(=O)c2ccccc2C1=O`, for which the Activity in assay [1] and in assay [3] was 100% throughout.
For `COC(=O)[C@@H](NC(=O)CCCC1=C(C)C(=O)c2ccccc2C1=O)c1ccccc1`, in assay [3], the Activity was 90 - 100%.
On to `CCCCCCOC(=O)CCC1=C(C)C(=O)c2ccccc2C1=O`, for which the Activity in assay [1] is given as below 30%. Also, the “Ratio IC50” value in assay [2] was determined as 2.
As to `CC1=C(CCCC(=O)N[C@@H](Cc2ccc(OC(=O)CCCC3=C(C)C(=O)c4ccccc4C3=O)cc2)C(=O)OC(C)(C)C)C(=O)c2ccccc2C1=O`, in assay [3], the Activity is 90 - 100%.
The same measure, in the same setting: then `CC1=C(CCCC(=O)N2CCC[C@H]2C(=O)OC(C)(C)C)C(=O)c2ccccc2C1=O`, with 90 - 100%.
With `CC1=C(CCCCCCCCCCO)C(=O)c2ccccc2C1=O`, the results for the Activity in assay [5] and in assay [6] were -0.768 V and -0.845 V, respectively. The result in assay [3] and in assay [4] was Active. The “Ratio IC50” value in assay [2] is given as 2.
Consider `CC1=C(CCCC(=O)N[C@@H](Cc2ccccc2)C(=O)O)C(=O)c2ccccc2C1=O`, for which the Activity is 5 - 70% in assay [1] and 90 - 100% in assay [3].
As to `C=CCCC1=C(C)C(=O)c2ccccc2C1=O`, the Activity in assay [1] is given as 60 - 90%. Moreover, the “Ratio IC50” value in assay [2] came out at 2.
Consider `CCOC(=O)CCC1=C(C)C(=O)c2ccccc2C1=O`, for which the Activity in assay [1] is given as below 30%. The outcome in assay [3] was inactive. The outcome in assay [4] was Active. Also, the “Ratio IC50” value in assay [2] is reported as 2.
For `CC1=C(CCCC(=O)NCCc2ccc(O)cc2)C(=O)c2ccccc2C1=O`, the Activity in assay [1] and in assay [3] was 100% each time.
As for `CCOC(=O)CCCC1=C(C)C(=O)c2ccccc2C1=O`, in assay [1], the Activity was below 30%. In assay [2], the “Ratio IC50” value turned out to be 2.
For `CC1=C(CCCCCCCCC2CO2)C(=O)c2ccccc2C1=O` (stereo unspecified), the Activity in assay [1] was 60 - 90%. Further, the “Ratio IC50” value in assay [2] was 2.
On to `CCCCCCCCCCC1=C(C)C(=O)c2ccccc2C1=O`, for which the outcome in assay [3] and in assay [4] was inactive. The “Ratio IC50” value in assay [2] is 2.
For the compound `CC1=C(CCC(C)O)C(=O)c2ccccc2C1=O` (stereo unspecified), the Activity in assay [1] was 60 - 90%. In addition, the result in assay [3] and in assay [4] was Active. Moreover, the “Ratio IC50” value in assay [2] was determined as 2.
`CC1=C(CCCCCC(=O)O)C(=O)c2ccccc2C1=O`: in assay [1], the Activity is recorded as 60 - 90%. In assay [3], the outcome was Active.
Turning to `CCC[C@H](NC(=O)CCCC1=C(C)C(=O)c2ccccc2C1=O)C(=O)OC(C)(C)C`, in assay [3], the Activity was 90 - 100%.
Take `CCCCOC(=O)CCCC1=C(C)C(=O)c2ccccc2C1=O`: the Activity in assay [1] was below 30%. Besides, the “Ratio IC50” value in assay [2] worked out at 2.
Consider `CC1=C(CC(C)(O)C(F)(F)F)C(=O)c2ccccc2C1=O` (stereo unspecified), for which the Activity in assay [1] is listed as 60 - 90%.
On to `CC1=C(CCCC(=O)N[C@@H](Cc2ccc(O)cc2)C(=O)OC(C)(C)C)C(=O)c2ccccc2C1=O`, for which the Activity in assay [1] worked out at 90%. Further, the outcome in assay [3] was inactive.
For the compound `CC1=C(CCC(F)(F)F)C(=O)c2ccccc2C1=O`, in assay [1], the Activity was 60 - 90%.
As for `CCCCCCC1=C(C)C(=O)c2ccccc2C1=O`, the Activity in assay [1] is reported as 60 - 90%. Also, the outcome in assay [3] and in assay [4] was Active. Besides, the “Ratio IC50” value in assay [2] turned out to be 2.
On to `COC1=C(OC)C(=O)C(CCCCCCCCCCO)=C(C)C1=O` [IDEBENONE], for which the Activity in assay [1] is 60 - 90%; in assay [5], -0.637 V; in assay [6], -0.714 V.
In the case of `CC1=C(CC[C@@H](C)[C@H]2CC[C@H]3[C@@H]4CC[C@@H]5C[C@H](O)CC[C@]5(C)[C@H]4C[C@H](O)[C@]23C)C(=O)c2ccccc2C1=O`, the “Ratio IC50” value in assay [2] came out at 2.
Consider `COC(=O)[C@H](Cc1ccccc1)NC(=O)CCCC1=C(C)C(=O)c2ccccc2C1=O`, for which the Activity in assay [3] is reported as 90 - 100%.
On to `CC(=O)CCC1=C(C)C(=O)c2ccccc2C1=O`, for which the Activity in assay [1] is 60 - 90%. The result in assay [3] and in assay [4] was Active. In addition, the “Ratio IC50” value in assay [2] amounted to 2.
Regarding `CCCCOC(=O)CCC1=C(C)C(=O)c2ccccc2C1=O`, in assay [1], the Activity is given as below 30%. The “Ratio IC50” value in assay [2] was 2.
Consider `CCCCCCCCC1=C(C)C(=O)c2ccccc2C1=O`, for which, in assay [1], the Activity is 60 - 90%. Further, the result in assay [3] and in assay [4] was Active. The “Ratio IC50” value in assay [2] was 2.
Consider `CC1=C(CCC2CCCC2)C(=O)c2ccccc2C1=O`, for which the Activity in assay [1] is given as 60 - 90%. For the same compound, the “Ratio IC50” value in assay [2] was determined as 2.
For `CC1=C(CCCC(=O)N[C@@H](CC(C)C)C(=O)OC(C)(C)C)C(=O)c2ccccc2C1=O`, the Activity in assay [1] is recorded as 90%. In addition, the outcome in assay [3] was inactive.
For `CC1=C(CCCC(=O)NCC(=O)OC(C)(C)C)C(=O)c2ccccc2C1=O`, the Activity in assay [3] is on record as 90 - 100%.
Take `CC1=C(CCCc2ccccc2)C(=O)c2ccccc2C1=O`: the “Ratio IC50” value in assay [2] was determined as 2.
Take `CCCCCCCC/C=C\CCCCCCCC1=C(C)C(=O)c2ccccc2C1=O`: in assay [2], the “Ratio IC50” value amounted to 2.
In the case of `CC1=C(CCCC(=O)N2CCC[C@H]2C(=O)O)C(=O)c2ccccc2C1=O`, the Activity in assay [1] is given as 5 - 70%.
On to `CCCCCCOC(=O)CCCC1=C(C)C(=O)c2ccccc2C1=O`, for which, in assay [1], the Activity was below 30%. Besides, in assay [2], the “Ratio IC50” value was found to be 2.
As for `COC(=O)[C@H](NC(=O)CCCC1=C(C)C(=O)c2ccccc2C1=O)c1ccccc1`, the Activity in assay [3] is 90 - 100%.
For `COc1ccc(CCNC(=O)CCCC2=C(C)C(=O)c3ccccc3C2=O)cc1OC`, the Activity in assay [1] and in assay [3] was 100% in each case.
Take `CC1=C(CCC(C)C)C(=O)c2ccccc2C1=O`: the “Ratio IC50” value in assay [2] is listed as 2.
In the case of `COc1ccc(CC2=C(C)C(=O)c3ccccc3C2=O)cc1OC`, in assay [1], the Activity was 60 - 90%. For the same compound, in assay [2], the “Ratio IC50” value is on record as 2.

(Values after ChEMBL document CHEMBL4480378, “Amide linked redox-active naphthoquinones for the treatment of mitochondrial dysfunction” (2019).)
